Source: paper PMC4720140 (Journal of medicinal chemistry, 2015)
Entries after “also recorded” stand apart in the source; their conditions may differ.

Experiments:
[1] = test system: phosphorylation of Akt (Ser473), MDM2 and IKK in PC-3 cells; assay: Western blot of Akt signaling in PC-3 cells; format: cell-based; settings: different concentrations, 24 h
[2] = test system: phosphorylation of Akt (Ser473), MDM2 and IKK in LNCaP cells; assay: Western blot of Akt signaling in LNCaP cells; format: cell-based; settings: different concentrations, 24 h
How it was run: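 Lines kept in RPMI 1640 with 10% FBS at 37 °C, 5% CO₂. LNCaP were seeded on poly-L-lysine-coated flasks (12000 cells/cm²) for 24 h, then dosed in serum-free RPMI. Cells got test compound for 24 h, then were scraped and lysed in 1% SDS/Tris pH 8 buffer with protease inhibitors. Lysates were spun at 14000g and BCA-normalized, then run on SDS-PAGE/nitrocellulose, probed with primary antibody (1:1000, overnight, 4 °C) and HRP secondary, and detected by ECL.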

[3] = test system: Akt and PHLPP1 membrane localization in LNCaP cells; assay: Immunocytochemistry of cellular distribution of Akt and PHLPP1 in LNCaP cells; format: cell-based; settings: serum-free medium, 24 h
PC-3 cells = assay: MTT cell viability assay in PC-3 cells; format: cell-based; settings: 24 h exposure in serum-free medium
How it was run: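 PC-3 cells plated uncoated at 5000 cells/well in 10% FBS. After 24 h, exposed to test compound in serum-free medium for 24 h. MTT added (0.5 mg/mL final) for 2 h, then medium replaced with DMSO and absorbance read at 595 nm. Viability expressed as % of vehicle-treated control; n = 6, means ± SD.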

PH domain of PHLPP1 = molecular target: T1, PH domain of PHLPP1 (Homo sapiens, UniProt O60346); assay: SPR binding to the PHLPP1 PH domain
T1 sequence (O60346 536-636 limits assumed): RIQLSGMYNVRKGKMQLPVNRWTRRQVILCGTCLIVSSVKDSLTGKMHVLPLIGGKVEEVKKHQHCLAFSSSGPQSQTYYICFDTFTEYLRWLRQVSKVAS
How it was run: (§1)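 Surface plasmon resonance: GST-tagged PH-domain fusion protein amine-coupled to a CM5 chip at 17000 response units. Test compound injected at 1–20 µM at a flow rate of 30 µL/min. DMSO at 1% (v/v) or less in samples and running buffer.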

[4] = test system: phosphorylation of Ser473-Akt, MDM2 and IKK in PC-3 xenograft tumors; assay: Western blot of Akt signaling markers in PC-3 tumor lysates; format: in vivo, athymic nude mice; settings: after 21 days
[5] = test system: ILK distribution in LNCaP cells; assay: Immunocytochemistry of cellular distribution of ILK in LNCaP cells; format: cell-based; settings: serum-free medium, 24 h
How it was run: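 LNCaP cells seeded on poly-L-lysine-coated surfaces at 12000 cells/cm² for 24 h, then exposed to test compound in serum-free RPMI 1640 for 24 h. Fixed in 4% formaldehyde for 20 min, permeabilised with 0.1% Triton X-100 for 15 min at room temperature, blocked in 1% FBS for 1 h. Endogenous ILK stained with antibody (1:300) overnight, then Alexa Fluor-conjugated secondary (1:500) for 2 h. Nuclei stained with DAPI; imaged by confocal microscopy.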

PH domain of PDK1 = molecular target: T2, PH domain of PDK1 (Homo sapiens, UniProt O15530); assay: SPR binding to the PDK1 PH domain
T2 sequence (O15530 459-550 limits assumed): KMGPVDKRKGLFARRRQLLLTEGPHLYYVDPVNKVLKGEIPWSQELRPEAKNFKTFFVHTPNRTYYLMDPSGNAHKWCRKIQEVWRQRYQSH
How it was run: as §1

PH domain of ILK = molecular target: T3, PH domain of ILK (Homo sapiens, UniProt Q13418); assay: SPR binding to the ILK PH domain
T3 sequence (Q13418 180-212 limits assumed): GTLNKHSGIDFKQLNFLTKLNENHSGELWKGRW
How it was run: as §1

[6] = test system: subcutaneous PC-3 xenograft tumors; assay: PC-3 xenograft tumor growth in nude mice; format: in vivo, athymic nude mice; settings: versus vehicle
[7] = test system: membrane translocation of Akt and PHLPP1 in LNCaP cells; assay: Western blot of membrane versus cytoplasmic fractions of LNCaP cells; format: cell-based; settings: 24 h
[8] = oral gavage 100 mg/kg once daily
[9] = ip injection 50 mg/kg once daily for 21 days

| Compound | Phosphorylation level of Akt (Ser473) and/or MDM2 and IKK [1] | Phosphorylation level of Akt (Ser473) and/or MDM2 and IKK [2] | Localization of Akt and PHLPP1 to the plasma membrane ([3]; 5 µM) | Phosphorylation levels of Akt, MDM2 and IKK in tumor lysates [4, 8] | Localization of Akt and PHLPP1 to the plasma membrane ([3]; 10 µM) | Suppression of PC-3 xenograft tumor growth [6, 9] | also measured |
| --- | --- | --- | --- | --- | --- | --- | --- |
| CC(C)CCCC1(C)CCc2cc(S(N)(=O)=O)cc(Br)c2O1 (centres unmarked) [Compound 22] | dose-dependently reduced the phosphorylation level of Akt and/or MDM2 and IKK | dose-dependently reduced the phosphorylation level of Akt and/or MDM2 and IKK | facilitated the localization of Akt and PHLPP1 to the plasma membrane |  |  |  |  |
| COc1cc2c(c(C)c1C)OC(C)(CCCC(C)C)CC2 (centres unmarked) [Compound 5] |  |  |  |  |  |  | Antiproliferative effect (IC50) in PC-3 cells (PC-3 cells): remained inactive |
| Cc1c(O)cc2c(c1C)O[C@@](C)(CCCC(C)C)CC2 [Compound 3, (S)-2,7,8-trimethyl-2-(4-methylpentyl)chroman-6-ol] | dose-dependently reduced the phosphorylation level of Akt and/or MDM2 and IKK | dose-dependently reduced the phosphorylation level of Akt and/or MDM2 and IKK |  | unable to affect any of these signaling markers | facilitated the localization of Akt and PHLPP1 to the plasma membrane | significantly suppressed PC-3 xenograft tumor growth | Kd (PH domain of PHLPP1): 0.69 ± 0.36 µM; Cellular distribution of ILK ([5]; 10 µM): Lack of effect; Kd (PH domain of PDK1): 10.2 ± 1.2 µM; Kd (PH domain of ILK): 8.7 ± 3.6 µM; Suppression of PC-3 xenograft tumor growth ([6]; oral gavage 100 mg/kg once daily for 21 days, 100 mg/kg): not apparent; also recorded: no in vivo tumor-suppressive activity |
| CC(C)CCCC1(C)CCc2cc(S(N)(=O)=O)cc(F)c2O1 (centres unmarked) [Compound 21] | failed to elicit Ser473-Akt dephosphorylation | failed to elicit Ser473-Akt dephosphorylation |  |  | no change in the cellular distribution of Akt or PHLPP1 |  |  |
| Cc1c(S(N)(=O)=O)cc2c(c1C)OC(C)(CCCC(C)C)CC2 (centres unmarked) [Compound 20] | dose-dependently reduced the phosphorylation level of Akt and/or MDM2 and IKK | dose-dependently reduced the phosphorylation level of Akt and/or MDM2 and IKK | facilitated the localization of Akt and PHLPP1 to the plasma membrane | parallel decreases in the phosphorylation levels of Akt, MDM2, and IKK |  | equipotent in suppressing PC-3 tumor growth irrespective of the route of administration | Membrane translocation of Akt and PHLPP1 (membrane versus cytoplasmic fractions) [7]: higher potency than 3 in facilitating the membrane translocation; Phosphorylation levels of Akt, MDM2 and IKK in tumor lysates ([4]; ip injection 50 mg/kg once daily): parallel decreases in the phosphorylation levels of Akt, MDM2, and IKK; Cellular distribution of ILK ([5]; 5 µM): Lack of effect; also recorded: no apparent changes in the distribution of ILK; Suppression of PC-3 xenograft tumor growth ([6]; oral gavage 100 mg/kg once daily for 21 days): equipotent in suppressing PC-3 tumor growth irrespective of the route of administration |
